Assays:
Jurkat = assay: Inhibitory activity evaluated against human jurkat cell line in cellular assay; type: functional, cell-based
Method in brief: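 Human Jurkat cells, in an assay where caspase-8 is relevant but other caspases also contribute. Run for 24 h at 37 °C. Read-out is IC50 (µM).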

Rattus norvegicus = species: Rattus norvegicus; assay: Inhibitory activity evaluated against rat Con A embryonic cortical neurons in cellular assay; type: functional
SKW 6.4 = assay: Inhibitory activity was evaluated against human SKW 6.4 cell line in cellular assay; type: functional, cell-based
Method in brief: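 Cellular assay (Con A; SKW 6.4 cells) run for 24 h at 37 °C. Read-out is IC50 (µM).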

THP-1 = assay: Inhibitory activity evaluated against human THP-1 cell line in cellular assay; type: functional, cell-based
Method in brief: (§1)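 Human cells (monocytes; THP-1 line) in a caspase-1-dependent cellular assay run for 24 h at 37 °C. Read-out is IC50 (µM).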

Caspase-9 = target: T1, Caspase-9 (Homo sapiens, UniProt P55211); assay: Binding affinity towards human Caspase-9
T1 sequence (P55211 whole entry): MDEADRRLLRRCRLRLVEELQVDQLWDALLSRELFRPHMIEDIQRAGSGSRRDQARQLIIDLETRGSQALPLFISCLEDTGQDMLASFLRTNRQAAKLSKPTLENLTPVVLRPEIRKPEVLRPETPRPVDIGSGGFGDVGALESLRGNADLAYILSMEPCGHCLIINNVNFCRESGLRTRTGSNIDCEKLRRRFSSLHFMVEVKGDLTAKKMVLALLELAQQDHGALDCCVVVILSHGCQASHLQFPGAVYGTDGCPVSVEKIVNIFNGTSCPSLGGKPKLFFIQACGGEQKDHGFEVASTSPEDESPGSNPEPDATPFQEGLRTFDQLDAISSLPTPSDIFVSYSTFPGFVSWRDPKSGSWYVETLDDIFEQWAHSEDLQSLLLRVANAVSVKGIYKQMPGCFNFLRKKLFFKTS

Homo sapiens [1] = species: Homo sapiens; assay: Inhibitory activity against human monocyte at the concentration of 10 uM; type: functional
Method in brief: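 Human monocyte caspase-1-dependent cellular assay. Compound tested at a single 10 µM concentration. Read-out is percent inhibition.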

Homo sapiens [2] = species: Homo sapiens; assay: Inhibitory activity against human monocyte; type: functional; method in brief: as §1

SMILES	IC50 (Jurkat) [µM]	IC50 (Rattus norvegicus) [µM]	IC50 (SKW 6.4) [µM]	IC50 (THP-1) [µM]	IC50 (Caspase-9) [µM]	inhibition at 10 µM (Homo sapiens [1]) [%]	IC50 (Homo sapiens [2]) [µM]
CC(C)[C@H](NC(=O)C(=O)Nc1ccncc1)C(=O)N[C@@H](CC(=O)O)C(=O)COc1c(F)c(F)cc(F)c1F	15.8	50	30.1	5.67			
CC(C)[C@H](NC(=O)C(=O)Nc1cnccn1)C(=O)N[C@@H](CC(=O)O)C(=O)COc1c(F)c(F)cc(F)c1F	0.17	5.9	19.1	1.44			
CC(C)[C@H](NC(=O)C(=O)Nc1ccccn1)C(=O)N[C@@H](CC(=O)O)C(=O)COc1c(F)c(F)cc(F)c1F	0.14	9.4	2.2	1.43			
CC(C)[C@H](NC(=O)C(=O)Nc1ccc(Cl)c2ccccc12)C(=O)N[C@@H](CC(=O)O)C(=O)COc1c(F)c(F)cc(F)c1F	0.03	0.75	2.45	0.61			
CC(C)[C@H](NC(=O)C(=O)Nc1ccc(F)cc1)C(=O)N[C@@H](CC(=O)O)C(=O)COc1c(F)c(F)cc(F)c1F	0.019	2	0.92	1.21			
CC(C)[C@H](NC(=O)C(=O)NCc1ccccc1)C(=O)N[C@@H](CC(=O)O)C(=O)COc1c(F)c(F)cc(F)c1F	0.0771	1.5	0.91	0.57			
CC(C)[C@H](NC(=O)C(=O)Nc1c(Cl)c(Cl)cc(Cl)c1Cl)C(=O)N[C@@H](CC(=O)O)C(=O)COc1c(F)c(F)cc(F)c1F	0.22	0.66	0.41	1.05			
CC(C)[C@H](NC(=O)C(=O)Nc1ccccc1)C(=O)N[C@@H](CC(=O)O)C(=O)COc1c(F)c(F)cc(F)c1F	0.43	1.5	0.94	0.07			
CC(C)[C@H](NC(=O)C(=O)Nc1cc(F)c(F)c(F)c1F)C(=O)N[C@@H](CC(=O)O)C(=O)COc1c(F)c(F)cc(F)c1F	0.04	3.5	1.19	0.57			
CC(C)[C@H](NC(=O)C(=O)NC12CC3CC(CC(C3)C1)C2)C(=O)N[C@@H](CC(=O)O)C(=O)COc1c(F)c(F)cc(F)c1F	1.76	3.5	0.72	1.79			
CC(C)[C@H](NC(=O)C(=O)NC1CCCc2ccccc21)C(=O)N[C@@H](CC(=O)O)C(=O)COc1c(F)c(F)cc(F)c1F (stereo partly drawn)	0.37	2.4	0.86	2.91			
CC(C)C[C@H](NC(=O)COc1cccc2ccccc12)C(=O)N[C@H](C=O)CC(=O)O					2.72	17	
CC(C)[C@H](NC(=O)C(=O)Nc1c(F)cc(F)c(F)c1F)C(=O)N[C@@H](CC(=O)O)C(=O)COc1c(F)c(F)cc(F)c1F	0.11	2.1	0.58	0.27			
CCCCCCCNC(=O)C(=O)N[C@H](C(=O)N[C@@H](CC(=O)O)C(=O)COc1c(F)c(F)cc(F)c1F)C(C)C	1.28	7	7.8	7.71			
CC(C)[C@H](NC(=O)C(=O)Nc1cccc2cc3ccccc3cc12)C(=O)N[C@@H](CC(=O)O)C(=O)COc1c(F)c(F)cc(F)c1F	0.01	0.85	1.96	0.22			
CC(C)[C@H](NC(=O)C(=O)Nc1cccc2c1CCCC2)C(=O)N[C@@H](CC(=O)O)C(=O)COc1c(F)c(F)cc(F)c1F	0.175	2	1.07	1.1			

SMILES	IC50 (Jurkat) [µM]	IC50 (Rattus norvegicus) [µM]	IC50 (SKW 6.4) [µM]	IC50 (THP-1) [µM]	IC50 (Caspase-9) [µM]	inhibition at 10 µM (Homo sapiens [1]) [%]	IC50 (Homo sapiens [2]) [µM]
CC(C)C[C@H](NC(=O)CNc1cccc2ccccc12)C(=O)N[C@H](C=O)CC(=O)O					0.16	18	
CC(C)C[C@H](NC(=O)C(=O)Nc1cccc2ccccc12)C(=O)N[C@H](C=O)CC(=O)O					0.23	79	3.08
CC(C)[C@H](NC(=O)C(=O)Nc1ccccc1F)C(=O)N[C@@H](CC(=O)O)C(=O)COc1c(F)c(F)cc(F)c1F	0.097	0.97	0.5	0.68			
COc1cc(CNC(=O)C(=O)N[C@H](C(=O)N[C@@H](CC(=O)O)C(=O)COc2c(F)c(F)cc(F)c2F)C(C)C)cc(OC)c1OC	1.55	9	18.3	3.5			
CC(C)[C@H](NC(=O)C(=O)Nc1ccc2cc3ccccc3cc2c1)C(=O)N[C@@H](CC(=O)O)C(=O)COc1c(F)c(F)cc(F)c1F	0.15	0.55	0.75	0.66			
CC(C)[C@H](NC(=O)C(=O)NC1CCCCC1)C(=O)N[C@@H](CC(=O)O)C(=O)COc1c(F)c(F)cc(F)c1F	0.06	6.12	1.78	0.72			
CC(C)[C@H](NC(=O)C(=O)Nc1ccc(I)cc1F)C(=O)N[C@@H](CC(=O)O)C(=O)COc1c(F)c(F)cc(F)c1F	0.01	0.7	0.15	0.41			
CC(C)[C@H](NC(=O)C(=O)Nc1ccccc1-c1ccccc1)C(=O)N[C@@H](CC(=O)O)C(=O)COc1c(F)c(F)cc(F)c1F	0.2	2.5	0.48	0.16			
CC(C)[C@H](NC(=O)C(=O)Nc1c(F)c(F)c(F)c(F)c1F)C(=O)N[C@@H](CC(=O)O)C(=O)COc1c(F)c(F)cc(F)c1F	0.39	2.9	14	0.47			
CC(C)[C@H](NC(=O)C(=O)NN(c1ccccc1)c1ccccc1)C(=O)N[C@@H](CC(=O)O)C(=O)COc1c(F)c(F)cc(F)c1F	0.19	4.87	2.24	0.78			
CC(C)[C@H](NC(=O)C(=O)Nc1ccc2ccccc2c1)C(=O)N[C@@H](CC(=O)O)C(=O)COc1c(F)c(F)cc(F)c1F	0.0007	3.28	0.38	0.7			
CC(C)[C@H](NC(=O)C(=O)NNc1ccccc1)C(=O)N[C@@H](CC(=O)O)C(=O)COc1c(F)c(F)cc(F)c1F	2.35	20	9.9	6.58			
CC(C)[C@H](NC(=O)C(=O)Nc1ccccc1Cl)C(=O)N[C@@H](CC(=O)O)C(=O)COc1c(F)c(F)cc(F)c1F	0.016	0.3	0.11	0.16			
CC(C)[C@H](NC(=O)C(=O)NN(C(=O)c1ccccc1)c1ccccc1)C(=O)N[C@@H](CC(=O)O)C(=O)COc1c(F)c(F)cc(F)c1F	0.07	2.3	2.01	0.63			
CC(C)[C@H](NC(=O)C(=O)Nc1ccccc1C(C)(C)C)C(=O)N[C@@H](CC(=O)O)C(=O)COc1c(F)c(F)cc(F)c1F	0.0022	5.68	0.34	1.85			
CC(C)[C@H](NC(=O)C(=O)Nc1ccc2c(c1)CCC2)C(=O)N[C@@H](CC(=O)O)C(=O)COc1c(F)c(F)cc(F)c1F	0.041	1	0.27	1.28			
